The values below come from ChEMBL document CHEMBL1949639, “New losartan-hydrocaffeic acid hybrids as antihypertensive-antioxidant dual drugs: Ester, amide and amine linkers” (2012).

Test [1] can be described thus: Antioxidant activity assessed as trolox equivalent of ABTS radical scavenging activity relative to control. Type of test: functional. A digest of the protocol: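 Metmyoglobin/H2O2 oxidation of ABTS to its radical, read as absorbance at 600 nm in 96-well format. Samples taken from K2CO3-solubilised stocks diluted in PBS. Activity expressed as TEAC: the concentration (mM) giving the same percentage change in ABTS radical absorbance as 1 mM Trolox.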

A short description of test [2]: Antihypertensive activity against angiotensin-2-induced cell contraction in Wistar rat VSMC assessed as changes in planar cell surface area after 30 mins by planimetric technique. It is filed as functional. A digest of the protocol: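 VSMC from thoracic aortas of Wistar rats, collagenase-digested, grown in DMEM/Ham's F-12 with 10% foetal calf serum at 37 °C, 5% CO2, used at passages 3–5. Cells in Tris-glucose buffer pH 7.45 with angiotensin II plus compound, […], for 30 min. Photographed at 0 and 30 min, planar surface area by planimetry. 4–8 cells per experiment, mean of 5 experiments gives percent inhibition of contraction.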

Another test relates to Rattus norvegicus. Kind of test: Antihypertensive activity in Wistar rat assessed as decrease of L-NAME-induced systolic arterial pressure at 20 mg/kg, po administered with drinking water qd for 3 days by sphygmomanometer. It is filed as functional, Artery. The settings on record: dose 30 mg/kg, in the assay text read “30 mg/kg” for “20 mg/kg”. A digest of the protocol: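 Two-month-old male Wistar rats received L-NAME in drinking water (20 mg/kg/day). After one week, losartan (20 mg/kg/day) or hybrids (30 mg/kg/day) were given daily in drinking water for three days. At least six animals per group. Arterial pressure measured in conscious rats by tail-cuff sphygmomanometer.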

For `CCCCc1nc(Cl)c(CO)n1Cc1ccc(-c2ccccc2-c2nnn[nH]2)cc1` [LOSARTAN], the Ratio in test [1] is 0.03. Moreover, the “inhibition (INH)” value in test [2] is listed as 93%. The Activity with Rattus norvegicus worked out at 13 mmHg.
Consider `COc1cc(C(=O)O)cc(OC)c1O`, for which the Ratio in test [1] is 1.07.
As to `CCCCc1nc(Cl)c(C(=O)OCCCc2ccc(O)c(O)c2)n1Cc1ccc(-c2ccccc2-c2nn[nH]n2)cc1`, in test [1], the Ratio is 0.1. Moreover, in test [2], the “inhibition (INH)” value was 88%. The Activity in the test with Rattus norvegicus is 9 mmHg.
For `CC(C)(C)c1cc(C(=O)O)cc(C(C)(C)C)c1O`, the Ratio in test [1] stood at 0.181.
Take `O=C(O)c1ccc(O)c(O)c1`: the Ratio in test [1] is 0.153.
Consider `CCCCc1nc(Cl)c(C(=O)NCCCc2ccc(O)c(O)c2)n1Cc1ccc(-c2ccccc2-c2nn[nH]n2)cc1`, for which the Ratio in test [1] was found to be 0.17. The “inhibition (INH)” value in test [2] is on record as 93%. In the test on Rattus norvegicus, the Activity was found to be 1 mmHg.
As to `CCCCc1nc(Cl)c(C(=O)O)n1Cc1ccc(-c2ccccc2-c2nn[nH]n2)cc1`, the Ratio in test [1] came out at 0.03.
On the same count and under the same terms, to `O=C(O)/C=C/c1ccc(O)c(O)c1` belongs 0.2.
Consider `CCCCc1nc(C(=O)OCCCc2ccc(O)c(O)c2)c(Cl)n1Cc1ccc(-c2ccccc2-c2nn[nH]n2)cc1`, for which the Ratio in test [1] is 0.24. Besides, the “inhibition (INH)” value in test [2] amounted to 95%. For the same compound, the Activity in the test with Rattus norvegicus is recorded as 14 mmHg.
In the case of `CC[C@H](C)[C@H](NC(=O)[C@H](Cc1ccc(O)cc1)NC(=O)[C@@H](NC(=O)[C@H](CCCNC(=N)N)NC(=O)[C@@H](N)CC(=O)O)C(C)C)C(=O)N[C@@H](Cc1cnc[nH]1)C(=O)N1CCC[C@H]1C(=O)N[C@@H](Cc1ccccc1)C(=O)O` [ANGIOTENSIN II], in test [2], the “inhibition (INH)” value is reported as 82%.
Take `CC(C)(C)c1cc(CC(=O)O)cc(C(C)(C)C)c1O`: the Ratio in test [1] is 1.06.
As for `O=C(O)CCc1ccc(O)c(O)c1` [DIHYDROCAFFEIC ACID], the Ratio in test [1] came to 0.36. Besides, the “inhibition (INH)” value in test [2] is recorded as 85%.
For the compound `CCCCc1nc(Cl)c(CNC(=O)CCc2ccc(O)c(O)c2)n1Cc1ccc(-c2ccccc2-c2nn[nH]n2)cc1`, the Ratio in test [1] is 0.27. The “inhibition (INH)” value in test [2] came out at 90%. The Activity with Rattus norvegicus came out at 13 mmHg.
As for `CCCCc1nc(Cl)c(CNCCCc2ccc(O)c(O)c2)n1Cc1ccc(-c2ccccc2-c2nn[nH]n2)cc1`, the Ratio in test [1] was found to be 0.13. For the same compound, the “inhibition (INH)” value in test [2] was found to be 92%.
For the compound `COc1cc(C(=O)O)ccc1O`, the Ratio in test [1] amounted to 0.202.
Take `CCCCc1nc(Cl)c(COC(=O)CCc2ccc(O)c(O)c2)n1Cc1ccc(-c2ccccc2-c2nnn[nH]2)cc1`: in test [1], the Ratio worked out at 0.31. Also, the “inhibition (INH)” value in test [2] is listed as 94%. Further, in the test on Rattus norvegicus, the Activity is 29 mmHg.
